From publication PMC12374733 (Journal of the American Chemical Society, 2025)
Read-outs that look alike come from different tables or passages of the source. Values belong to the molecule of their own block, whether it stands above or below them.

Columns and labels:
[1] = Cell viability, colorimetric sulforhodamine B assay; type: cell-based, mouse; details: mouse, NIH-3T3 cells
NIH-3T3 cells = experiment: as above; type: cell-based, mouse
SH-SY5Y cells = experiment: Cell viability during in-cell synthesis of cinacalcet; type: cell-based, human; details: SH-SY5Y; for IC50: Homo sapiens
Outline: (§1)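 SH-SY5Y cells were pretreated with aldehyde substrate (200 μM) and sodium formate hydride source (1 mM) for 3 h, then washed with fresh media. The amine partner and Cp* iridium catalyst were added together for a further 24 h. Controls lacked one or more reaction components. Viability is expressed relative to untreated cells.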

[2] = as above; type: cell-based, human; details: human, SH-SY5Y cells
Outline: as §1

[3] = Lipophilicity, partition between octanol and PBS; type: physicochemical; details: shake-flask

Molecule: O=CCc1ccccc1 [1c, phenylacetaldehyde]
viability at 3 h, 400 µM [1]: 38% | IC50 (NIH-3T3 cells; Mus musculus, NIH3T3, read-out: 50% inhibition concentration (IC50)): 185 µM

IC50 (SH-SY5Y cells): 175 µM
Molecule: O=CCCc1cccc(C(F)(F)F)c1 [1p, 3-(3-(trifluoromethyl)phenyl)propanal]
viability at 3 h, 200 μM [2]: ≥ 85%

Molecule: OCCc1ccccc1 [2c]
IC50 (NIH-3T3 cells; NIH-3T3 cell viability): > 7000 µM

Molecule: NCCc1ccccc1 [3c, phenethylamine]
IC50 (NIH-3T3 cells; Mus musculus, NIH3T3): > 7000 µM

IC50 (SH-SY5Y cells): 1500 µM
Molecule: C[C@@H](N)c1cccc2ccccc12 [(R)-41, (R)-1-(1-naphthyl)ethylamine]

IC50 (SH-SY5Y cells): 16 µM
Molecule: C[C@@H](NCCCc1cccc(C(F)(F)F)c1)c1cccc2ccccc12 [cinacalcet, reference compound]

Molecule: CC(N)c1ccc(O)cc1 (stereo not shown) [compound 10, 4-(1-aminoethyl)phenol]
viability at 24 h, 1 mM [1]: ≥ 84% | IC50 (NIH-3T3 cells; Mus musculus, NIH3T3): > 8000 µM

partition coefficients (Log P) [3]: 1.24
Molecule: [Cp*Ir(picolinamidate)Cl] [Ir1]
IC50 (NIH-3T3 cells; read-out: 50% inhibition concentration (IC50), NIH-3T3 cell viability): 62 µM | cell viability relative to untreated control (SH-SY5Y cells; 1p (200 μM), HCOONa (1 mM), (R)-41 and Ir catalyst all present, 24 h): 28%
